≈ marks a conversion by molar mass, not a printed value. Calls of active or inactive are those of the source. No cut-off for these calls is given here.
Key:
Cladosporium herbarum [1] = test: Growth inhibition of Cladosporium herbarum VIAM MA1511 at 10 ug by bioautography test; format: functional, organism-based
Fusarium avenaceum [2] = test: Inhibition of germ tube formation in Fusarium avenaceum VIAM MA1512 after 16 hrs by microdilution technique; format: functional, organism-based
In short: (§1)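 Stock (2 mg in 250 µL acetone plus 4.75 mL 4% malt extract, emulsified with 0.2% Tween 80) serially 2-fold microdiluted in 4% malt extract broth. Conidia were added at 10⁴ CFU/mL, then incubated 16 h at room temperature and stopped with lactophenol blue. Mycelial size was taken as pixel counts from images of 10 germinated conidia per well. Probit-log estimates covered 200–0.1 µg/mL. Controls were vehicle stock and benomyl.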

Cladosporium herbarum [3] = test: Inhibition of germ tube formation in Cladosporium herbarum VIAM MA1511 at 0.4 to 200 ug/ml after 16 hrs by microdilution technique; format: functional
In short: (§2)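 Germ tube inhibition by 2-fold serial microdilution in 4% malt extract broth. Compound stock of 2 mg in 250 µL acetone plus 4.75 mL malt extract with 0.2% Tween 80; negative control was stock without compound. Spores added at 10⁴ CFU/mL, incubated 16 h at room temperature, stopped with lactophenol blue. Mycelial size taken as pixel counts from images of 10 germinated conidia per well. Probit-log estimates over 200–0.1 µg/mL; MIC = lowest concentration with no germination.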

Botrytis cinerea [4] = test: Inhibition of germ tube formation in Botrytis cinerea VIAM MA2725 at 0.4 to 200 ug/ml after 16 hrs by microdilution technique; format: functional; in short: as §2
Pyricularia grisea = test: Inhibition of germ tube formation in Pyricularia grisea VIAM MA1628 after 16 hrs by microdilution technique; format: functional, organism-based; in short: as §2
Cladosporium herbarum [5] = test: Inhibition of germ tube formation in Cladosporium herbarum VIAM MA1511 after 16 hrs by microdilution technique; format: functional, organism-based; in short: as §1
Botrytis cinerea [6] = test: Inhibition of germ tube formation in Botrytis cinerea VIAM MA2725 after 16 hrs by microdilution technique; format: functional, organism-based; in short: as §1
Alternaria citri = test: Inhibition of germ tube formation in Alternaria citri VIAM MA1627 after 16 hrs by microdilution technique; format: functional, organism-based; in short: as §1
Fusarium avenaceum [7] = test: Inhibition of germ tube formation in Fusarium avenaceum VIAM MA1512 at 1.6 to 200 ug/ml after 16 hrs by microdilution technique; format: functional; in short: as §1
Botrytis cinerea [8] = test: Inhibition of germ tube formation in Botrytis cinerea VIAM MA2725 at 1.6 to 200 ug/ml after 16 hrs by microdilution technique; format: functional; in short: as §1

Row | SMILES | Activity (Cladosporium herbarum [1]) | EC50 (Fusarium avenaceum [2]) [µg/mL] | EC90 (Fusarium avenaceum [2]) [µg/mL] | MIC (Fusarium avenaceum [2]) [µg/mL] | inhibition (INH) (Cladosporium herbarum [3]) [%] | inhibition (INH) (Botrytis cinerea [4]) [%] | EC90 (Pyricularia grisea) [µg/mL] | MIC (Pyricularia grisea) [µg/mL] | MIC (Cladosporium herbarum [5]) [µg/mL] | MIC (Botrytis cinerea [6]) [µg/mL] | EC50 (Alternaria citri) [µg/mL] | EC90 (Alternaria citri) [µg/mL] | MIC (Alternaria citri) [µg/mL] | EC50 (Pyricularia grisea) [µg/mL] | EC50 (Cladosporium herbarum [5]) [µg/mL] | EC90 (Cladosporium herbarum [5]) [µg/mL] | EC50 (Botrytis cinerea [6]) [µg/mL] | EC90 (Botrytis cinerea [6]) [µg/mL] | inhibition (INH) (Fusarium avenaceum [7]) [%] | inhibition (INH) (Botrytis cinerea [8]) [%]
1 | COc1cc(O)c(C)c(-c2cc3c(O)cccc3o2)c1 | Active | – | – | – | – | – | – | – | – | – | – | – | – | – | – | – | – | – | – | –
2 | COc1cc(O)c(C)c(CCc2cccc(O)c2OC)c1 | Active | – | – | – | – | – | – | – | – | – | – | – | – | – | – | – | – | – | – | –
3 | COc1cc(O)cc(CCc2cccc(O)c2OC)c1 | Active | – | – | – | – | – | – | – | – | – | – | – | – | – | – | – | – | – | – | –
4 | Cc1c(O)cc(/C=C/c2ccccc2)cc1O | Active | – | – | – | – | – | – | – | – | – | – | – | – | – | – | – | – | – | – | –
5 | Cc1c(O)cc(CCc2ccccc2O)cc1O | Active | – | – | – | – | – | – | – | – | – | – | – | – | – | – | – | – | – | – | –
6 | Oc1cc(O)cc(-c2cc3ccccc3o2)c1 | Active | – | – | – | – | – | – | – | – | – | – | – | – | – | – | – | – | – | – | –
7 | Oc1cc(O)cc(/C=C/c2ccccc2)c1 | Active | – | – | – | – | – | – | – | – | – | – | – | – | – | – | – | – | – | – | –
8 | CCCCNC(=O)n1c(NC(=O)OC)nc2ccccc21 [BENOMYL] | – | 0.02 (≈ 0.0689 µM) | > 200 | 100 (≈ 344 µM) | 85 | 85 | 84 (≈ 289 µM) | 200 (≈ 689 µM) | > 200 | > 200 | > 200 | > 200 | > 200 | – | – | – | – | – | – | –
9 | COc1cc(O)cc(-c2cc3c(O)cccc3o2)c1 [STEMOFURAN B] | Active | 10 (≈ 39 µM) | > 200 | > 200 | – | – | 52 (≈ 203 µM) | 50 (≈ 195 µM) | > 200 | > 200 | 5 (≈ 19.5 µM) | 128 (≈ 499 µM) | 200 (≈ 780 µM) | 1.4 (≈ 5.46 µM) | 183 (≈ 714 µM) | > 200 | 8 (≈ 31.2 µM) | > 200 | – | –
10 | Cc1c(O)cc(-c2cc3ccccc3o2)cc1O [STEMOFURAN C] | Active | 21 (≈ 87.4 µM) | > 200 | > 200 | – | – | 30 (≈ 125 µM) | 50 (≈ 208 µM) | > 200 | > 200 | 7 (≈ 29.1 µM) | 528 (≈ 2200 µM) | > 200 | 3.2 (≈ 13.3 µM) | 8 (≈ 33.3 µM) | > 200 | 29 (≈ 121 µM) | > 200 | – | –
11 | COc1cc(-c2cc3c(O)cccc3o2)c(C)c(O)c1C [STEMOFURAN E] | Active | 18 (≈ 63.3 µM) | > 200 | > 200 | – | – | – | – | > 200 | > 200 | 5 (≈ 17.6 µM) | > 200 | > 200 | – | 0.8 (≈ 2.81 µM) | > 200 | 26 (≈ 91.4 µM) | > 200 | – | –
12 | COc1c(C)c(O)c(C)c(-c2cc3c(O)cccc3o2)c1C [STEMOFURAN F] | Active | – | – | > 200 | – | – | – | – | > 200 | > 200 | 10 (≈ 33.5 µM) | > 200 | > 200 | – | 79 (≈ 265 µM) | > 200 | – | – | 30 | 30
13 | COc1cc(-c2cc3c(O)c(C)ccc3o2)c(C)c(O)c1C [STEMOFURAN G] | – | – | – | > 200 | – | – | – | – | > 200 | > 200 | 14 (≈ 46.9 µM) | > 200 | > 200 | – | > 200 | > 200 | – | – | 30 | 30
14 | COc1cc(-c2cc3c(O)cccc3o2)c(C)c(OC)c1C [STEMOFURAN J] | – | 32 (≈ 107 µM) | > 200 | > 200 | – | – | 8.5 (≈ 28.5 µM) | 25 (≈ 83.8 µM) | > 200 | > 200 | 50 (≈ 168 µM) | > 200 | > 200 | 0.9 (≈ 3.02 µM) | 34 (≈ 114 µM) | > 200 | 50 (≈ 168 µM) | > 200 | – | –
15 | COc1ccccc1CCc1cc(O)cc(O)c1 [STILBOSTEMIN A] | Active | > 200 | > 200 | > 200 | – | – | > 200 | > 200 | > 200 | > 200 | 70 (≈ 287 µM) | > 200 | > 200 | 46 (≈ 188 µM) | > 200 | > 200 | – | – | – | 30
16 | Cc1c(O)cc(CCc2ccccc2)cc1O [STILBOSTEMIN B] | Active | 16 (≈ 70.1 µM) | > 200 | > 200 | – | – | 371 (≈ 1630 µM) | 100 (≈ 438 µM) | > 200 | > 200 | 5 (≈ 21.9 µM) | > 200 | 200 (≈ 876 µM) | 3 (≈ 13.1 µM) | 15 (≈ 65.7 µM) | > 200 | 10 (≈ 43.8 µM) | > 200 | – | –
17 | COc1ccccc1CCc1cc(O)c(C)c(O)c1 [STILBOSTEMIN D] | Active | 57 (≈ 221 µM) | > 200 | > 200 | – | – | 152 (≈ 588 µM) | 100 (≈ 387 µM) | > 200 | > 200 | 19 (≈ 73.6 µM) | > 200 | > 200 | 3 (≈ 11.6 µM) | 17 (≈ 65.8 µM) | > 200 | 11 (≈ 42.6 µM) | > 200 | – | –
